As a reminder, the IC50 is the midpoint of a concentration-inhibition curve. Lower therefore signals higher potency. By EC50 is commonly meant the concentration that produces a half-maximal response. Usually CC50 stands for the concentration giving 50% cytotoxicity.

Experimental findings from ChEMBL document CHEMBL1821684, “A novel and efficient one-pot synthesis of symmetrical diamide (bis-amidate) prodrugs of acyclic nucleoside phosphonates and evaluation of their biological activities” (Eur J Med Chem, 2011) are described below.

Active and inactive are the calls of the source. No cut-off for these calls is given here.

Data set [1] is filed under the species Mus musculus. Nature of the data set: Immunomodulatory activity in C57BL/6 mouse peritoneal cells assessed as inhibition of LPS-induced NO production at 25 uM after 24 hrs by Griess reagent method. Type of data set: functional. The essentials:
(§1)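 Peritoneal cells pooled from 4 female C57BL/6 mice (8–10 weeks) were seeded at 2 × 10^6 cells/mL in complete RPMI-1640 with 10% FBS, at 37 °C and 5% CO2. Compound was given alone or with IFN-γ (5000 pg/mL) or IFN-γ plus E. coli LPS (100 pg/mL) for 24 h. Supernatant nitrite was measured with Griess reagent (5 min, A540) against a nitrite calibration curve.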
Background: Griess reagent forms a coloured azo dye with nitrite.

In the next data set the test system is HL-60. Description: Antiproliferative activity against human HL60 after 72 hrs by XTT assay. Format: functional, cell-based. The conditions noted are these: HL-60, 72 h. The essentials: (§2)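 CCRF-CEM, HL-60 and HeLa S3 cells were grown in RPMI 1640 with 5% calf fetal serum, and Hep G2 cells in Eagle's MEM with 10% calf fetal serum. Cells were exposed to compound, and growth was ended 72 h after drug addition. Viability was then quantified by the XTT spectrophotometric assay.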
For orientation: Tetrazolium dyes change colour on reduction, which living cells bring about.

The species entered for data set [2] is Mus musculus. Description: Immunostimulatory activity in C57BL/6 mouse peritoneal cells assessed as stimulation of LPS-induced NO production at 25 uM after 24 hrs by Griess reagent method. Format: functional. The essentials:
as §1

Data set [3] can be described thus: Antiproliferative activity against human HepG2 after 72 hrs by XTT assay. The settings on record: HepG. Format: functional. The essentials:
as §2

The test system of another data set is CCRF-CEM. Nature of the data set: Antiproliferative activity against human CCRF-CEM after 72 hrs by XTT assay. Format: functional, cell-based. The essentials: as §2
Data set [4] is described as follows: Antiproliferative activity against human HeLaS3 after 72 hrs by XTT assay. Type of data set: functional. The conditions noted are these: HeLa S3, 72 h. The essentials: as §2
In data set [5] the test system is Human immunodeficiency virus 1. Nature of the data set: Antiviral activity against HIV1 3B infected in human MT-2 cells assessed as reduction in virus-induced cytopathic effect after 5 days by luminescence assay. Type of data set: functional, organism-based. The conditions noted are these: Human immunodeficiency virus 1, 3B, MT2, 120 h. The essentials:
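MT-2 cells were kept below 0.6 × 10^6 cells/mL and infected in bulk with HIV-1 IIIB for 3 h at MOI 0.0055. They were seeded at 3 × 10^3 cells/well with 3-fold serial compound dilutions in triplicate, 0.5% DMSO final. After 5 days at 37 °C, cytopathic effect was read by CellTiter-Glo luminescence. EC50 came from non-linear regression of multiple data sets.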
Background: Protection from cytopathic effect is a common read-out in antiviral testing.

Data set [6] is described as follows: Cytotoxicity against human MT2 cells assessed as inhibition of cell proliferation after 5 days by luminescence assay. Type of data set: cell-based. The essentials:
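Uninfected MT-2 cells at 3 × 10^3 cells/well were run on replicate plates alongside the antiviral assay, with 3-fold serial compound dilutions in triplicate and 0.5% DMSO final. After 5 days at 37 °C, viability was read by CellTiter-Glo luminescence. CC50 came from non-linear regression of multiple data sets.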

On to `CCOC(=O)[C@H](C)NP(=O)(COCCn1cnc2c(NC3CC3)nc(N)nc21)N[C@@H](C)C(=O)OCC` [RABACFOSADINE], for which the inhibition entry in the data set listed under Mus musculus [1] is “inactive”. In addition, the IC50 in the data set with HL-60 is 0.78 µM; in data set [3] it was 1.74 µM; in the data set with CCRF-CEM, 0.48 µM; in data set [4], 2.15 µM. Also, the outcome in the data set listed under Mus musculus [2] was inactive.
In the case of `CCOC(=O)[C@H](C)NP(=O)(COCCn1cnc2c(NC3CCCCCCC3)nc(N)nc21)N[C@@H](C)C(=O)OCC`, the inhibition result in the data set filed under Mus musculus [1] is “inactive”. Also, the result in the data set listed under Mus musculus [2] was inactive.
For `C[C@H](Cn1cnc2c(N)nc(N)nc21)OCP(=O)(O)O`, in data set [5], the EC50 was determined as 0.94 µM. Further, the CC50 at 120 h in data set [6] was more than 100 µM.
As to `CCOC(=O)[C@H](C)NP(=O)(CO[C@H](CF)Cn1cnc2c(NC3CC3)nc(N)nc21)N[C@@H](C)C(=O)OCC`, the inhibition result in the data set listed under Mus musculus [1] was “inactive”. In the data set listed under Mus musculus [2], the result was inactive. In addition, the EC50 in data set [5] was 10.7 µM. Besides, the CC50 at 120 h in data set [6] is more than 100 µM.
Regarding `CCOC(=O)[C@H](C)NP(=O)(COCCn1cnc2c(=O)[nH]c(N)nc21)N[C@@H](C)C(=O)OCC`, in the data set listed under Mus musculus [1], the inhibition entry was “inactive”. The IC50 is 3.02 µM in the data set with HL-60, 2.32 µM in data set [3], 1.22 µM with CCRF-CEM and 3.94 µM in data set [4]. Further, the outcome in the data set filed under Mus musculus [2] was inactive.
On to `CCOC(=O)[C@H](C)NP(=O)(CO[C@H](C)Cn1cnc2c(N)nc(F)nc21)N[C@@H](C)C(=O)OCC`, for which the inhibition result in the data set listed under Mus musculus [1] was “inactive”. Besides, in the data set listed under Mus musculus [2], the result was inactive. The EC50 in data set [5] amounted to 5.51 µM. Also, in data set [6], the cytotoxic concentration (CC50) at 120 h is more than 100 µM.
For `CCOC(=O)[C@H](C)NP(=O)(CO[C@H](C)Cn1cnc2c(N)nc(N)nc21)N[C@@H](C)C(=O)OCC`, in the data set listed under Mus musculus [1], the inhibition entry was “inactive”. The outcome in the data set filed under Mus musculus [2] was inactive. For the same molecule, the EC50 in data set [5] was determined as 0.29 µM. Besides, the CC50 at 120 h in data set [6] was more than 100 µM.
On to `Nc1nc(NC2CC2)c2ncn(C[C@@H](CF)OCP(=O)(O)O)c2n1`, for which, in data set [5], the EC50 turned out to be 13.2 µM. Further, in data set [6], the CC50 at 120 h was more than 100 µM.
Take `CCOC(=O)[C@H](C)NP(=O)(CO[C@H](CF)Cn1cnc2c(N)ncnc21)N[C@@H](C)C(=O)OCC`: the inhibition result in the data set listed under Mus musculus [1] was “inactive”. Besides, in the data set listed under Mus musculus [2], the result was inactive. In data set [5], the EC50 worked out at 0.54 µM. The CC50 at 120 h in data set [6] is more than 100 µM.
For `CCOC(=O)[C@H](C)NP(=O)(COCCOc1cc(N)nc(N)n1)N[C@@H](C)C(=O)OCC`, in the data set filed under Mus musculus [1], the inhibition result was “inactive”. Further, the result in the data set filed under Mus musculus [2] was inactive. The EC50 in data set [5] is 1.13 µM. In addition, the CC50 at 120 h in data set [6] came out at 73.3 µM.
For the molecule `C[C@H](Cn1cnc2c(N)nc(F)nc21)OCP(=O)(O)O`, the EC50 in data set [5] was more than 85.3 µM. In data set [6], the CC50 at 120 h was more than 100 µM.
